Source: ChEMBL document CHEMBL4308921, “Structure-Activity Relationships of Central Nervous System Penetration by Fatty Acid Amide Hydrolase (FAAH)-Targeted Thyromimetic Prodrugs” (ACS Med Chem Lett, 2019)

Assays:
[1] = Brain to serum permeability coefficient, Kp of the compound in C57BL/6 mouse assessed as sobetirome level at 3.05 umol/kg, ip after 1 hr by LC-MS/MS analysis; assay type: ADME, organism-based
[2] = Prodrug activation in C57BL/6 mouse serum assessed as FAAH-mediated sobetirome formation at 3.05 umol/kg, ip after 1 hr by LC-MS/MS analysis; assay type: organism-based; conditions: in vivo
[3] = Prodrug activation in C57BL/6 mouse brain assessed as FAAH-mediated sobetirome formation at 3.05 umol/kg, ip after 1 hr by LC-MS/MS analysis; assay type: organism-based; conditions: in vivo
[4] = target: T1, Fatty-acid amide hydrolase 1 (Homo sapiens, UniProt O00519); experiment: Prodrug activation in COS7 cells overexpressing human FAAH assessed as FAAH-mediated sobetirome formation by measuring compound hydrolysis rate at 100 uM by LC-MS/MS analysis; assay type: cell-based
T1 sequence (O00519 whole entry): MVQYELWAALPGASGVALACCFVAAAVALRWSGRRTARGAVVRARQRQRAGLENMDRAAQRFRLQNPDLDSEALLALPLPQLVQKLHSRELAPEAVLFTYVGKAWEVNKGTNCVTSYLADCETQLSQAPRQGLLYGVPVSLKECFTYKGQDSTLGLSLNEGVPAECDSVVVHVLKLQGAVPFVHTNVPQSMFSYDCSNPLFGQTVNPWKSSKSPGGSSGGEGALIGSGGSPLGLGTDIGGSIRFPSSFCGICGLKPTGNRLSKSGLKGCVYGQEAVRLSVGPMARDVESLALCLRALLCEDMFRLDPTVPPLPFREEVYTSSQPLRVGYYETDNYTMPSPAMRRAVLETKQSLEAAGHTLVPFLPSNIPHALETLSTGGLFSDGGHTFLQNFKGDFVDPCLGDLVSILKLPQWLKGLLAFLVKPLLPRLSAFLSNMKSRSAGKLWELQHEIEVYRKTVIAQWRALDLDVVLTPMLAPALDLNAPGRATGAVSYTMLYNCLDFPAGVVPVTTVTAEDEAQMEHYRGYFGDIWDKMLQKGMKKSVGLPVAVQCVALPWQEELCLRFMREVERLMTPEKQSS
How it was run: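 Hydrolysis kinetics were measured in homogenate of COS-7 cells overexpressing human FAAH, with prodrug substrate at 100 µM. Rate is given as nmol mg-1 min-1, mean ± SEM, n = 3.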

[5] = Drug uptake in C57BL/6 mouse brain at 3.05 umol/kg, ip after 1 hr by LC-MS/MS analysis; assay type: ADME, organism-based; conditions: read-out: Drug uptake
[6] = Drug uptake in C57BL/6 mouse serum at 3.05 umol/kg, ip after 1 hr by LC-MS/MS analysis; assay type: ADME, organism-based; conditions: read-out: Drug uptake
[7] = Brain to serum permeability coefficient, Kp of the compound in C57BL/6 mouse at 3.05 umol/kg, ip after 1 hr by LC-MS/MS analysis; assay type: ADME, organism-based

Compound	Kp [1]	Drug uptake [2] [ng/g]	Drug uptake [3] [ng/g]	Drug metabolism [4] [nmol/mg/min]	concentration at 1 h [5] [ng/g]	concentration at 1 h [6] [ng/g]	Kp at 1 h [7]
Cc1cc(OCC(N)=O)cc(C)c1Cc1ccc(O)c(C(C)C)c1	1.17	79.5	93.9	4.7	–	–	–
Cc1cc(OCC(=O)Nc2ccccc2O)cc(C)c1Cc1ccc(O)c(C(C)C)c1	0.04	174.7	7.4	1.4	–	–	–
Cc1cc(OCC(=O)NC2CC2)cc(C)c1Cc1ccc(O)c(C(C)C)c1	2.49	23.8	58	3.2	–	–	–
Cc1cc(OCC(=O)NC(C)CO)cc(C)c1Cc1ccc(O)c(C(C)C)c1 (stereo not given)	0.69	33.7	22.3	4.5	–	–	–
Cc1cc(OCC(=O)Nc2cccc(F)c2)cc(C)c1Cc1ccc(O)c(C(C)C)c1	0.04	383.8	15.4	2.1	–	–	–
Cc1cc(OCC(=O)NCCNS(C)(=O)=O)cc(C)c1Cc1ccc(O)c(C(C)C)c1	0.06	26.2	1.6	2.4	–	–	–
Cc1cc(OCC(=O)O)cc(C)c1Cc1ccc(O)c(C(C)C)c1 [SOBETIROME]	–	–	–	–	3.6	319	0.03
Cc1cc(OCC(=O)Nc2cccc(O)c2)cc(C)c1Cc1ccc(O)c(C(C)C)c1	0.04	325.7	12.8	10.1	–	–	–
Cc1cc(OCC(=O)N(C)C)cc(C)c1Cc1ccc(O)c(C(C)C)c1	3.17	10.4	32.2	4.3	–	–	–
Cc1cc(OCC(=O)NCc2ccccc2)cc(C)c1Cc1ccc(O)c(C(C)C)c1	0.95	15.2	15.7	1.7	–	–	–
Cc1cc(OCC(=O)NCC(F)(F)F)cc(C)c1Cc1ccc(O)c(C(C)C)c1	0.76	80.2	59.4	4.8	–	–	–
Cc1cc(OCC(=O)NCCc2ccc(O)c(O)c2)cc(C)c1Cc1ccc(O)c(C(C)C)c1	0.94	4.9	7.4	0.8	–	–	–
CONC(=O)COc1cc(C)c(Cc2ccc(O)c(C(C)C)c2)c(C)c1	0.04	209.7	8.4	4.1	–	–	–
Cc1cc(OCC(=O)NC2COC2)cc(C)c1Cc1ccc(O)c(C(C)C)c1	0.75	110.6	79.2	3.7	–	–	–
Cc1cc(OCC(=O)NCCS(=O)(=O)[O-])cc(C)c1Cc1ccc(O)c(C(C)C)c1.[Na+]	0.18	45.7	7.1	8.9	–	–	–
Cc1cc(OCC(=O)NC(CO)CO)cc(C)c1Cc1ccc(O)c(C(C)C)c1	0.03	98	2.6	3.7	–	–	–
Cc1cc(OCC(=O)NCCc2ccccc2)cc(C)c1Cc1ccc(O)c(C(C)C)c1	1.31	8.6	11.3	1	–	–	–
Cc1cc(OCC(=O)NCC(F)F)cc(C)c1Cc1ccc(O)c(C(C)C)c1	1.04	128.8	125.4	3.4	–	–	–

Further lines, results first:

Kp [1]	Drug uptake [2] [ng/g]	Drug uptake [3] [ng/g]	Drug metabolism [4] [nmol/mg/min]	concentration at 1 h [5] [ng/g]	concentration at 1 h [6] [ng/g]	Kp at 1 h [7]	Compound
1.7	64.2	107.1	3.5	–	–	–	Cc1cc(OCC(=O)NCCF)cc(C)c1Cc1ccc(O)c(C(C)C)c1
2.74	21.5	58.2	3.4	–	–	–	CCNC(=O)COc1cc(C)c(Cc2ccc(O)c(C(C)C)c2)c(C)c1
0.57	107.7	59.9	5	–	–	–	Cc1cc(OCC(=O)NCC#N)cc(C)c1Cc1ccc(O)c(C(C)C)c1
0.99	59.4	59.5	3.2	–	–	–	C#CCNC(=O)COc1cc(C)c(Cc2ccc(O)c(C(C)C)c2)c(C)c1
1.23	25.4	33.4	3.6	–	–	–	C=CCNC(=O)COc1cc(C)c(Cc2ccc(O)c(C(C)C)c2)c(C)c1
0.07	6.9	0.8	5.6	–	–	–	Cc1cc(OCC(=O)NCCN)cc(C)c1Cc1ccc(O)c(C(C)C)c1
0.03	127.7	2.8	4.9	–	–	–	Cc1cc(OCC(=O)NO)cc(C)c1Cc1ccc(O)c(C(C)C)c1
0.58	199.5	68.2	3.8	–	–	–	Cc1cc(OCC(=O)NN)cc(C)c1Cc1ccc(O)c(C(C)C)c1
0.72	55.7	38.7	3.6	–	–	–	Cc1cc(OCC(=O)NCC(C)O)cc(C)c1Cc1ccc(O)c(C(C)C)c1 (stereo not given)
1.15	16.9	20.2	2.6	–	–	–	CCCNC(=O)COc1cc(C)c(Cc2ccc(O)c(C(C)C)c2)c(C)c1
0.37	66.8	25.5	4.8	–	–	–	Cc1cc(OCC(=O)NCCO)cc(C)c1Cc1ccc(O)c(C(C)C)c1
